Experiment [1] deals with Glucagon-like peptide 1 receptor (Homo sapiens, UniProt P43220). Kind of experiment: Agonist activity at recombinant human GLP1 receptor expressed in HEK293 cells assessed as cAMP accumulation by TR-FRET assay. The class given is functional, cell-based. On the technique in general: Cyclic AMP is a second messenger, typically raised through Gs and lowered through Gi signalling.

The subject of experiment [2] is Mus musculus. Kind of experiment: Antidiabetic activity in STZ/diet-induced obese C57BL/6 mouse assessed as reduction in serum total triglyceride level at 25 nmol/kg, ip administered daily for 4 weeks measured post last dose. The experiment is classed as functional, organism-based. In outline:
(§1)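 Male C57BL/6J DIO mice on high-fat diet were treated for 4 weeks with saline as control; LFD-fed mice (n = 6/group) were used as normal reference. Water intake, food intake and body weight were recorded daily. Terminal serum leptin and adiponectin were measured by ELISA. TC, TG, HDL, LDL, ALT and AST were measured on a clinical chemistry analyzer.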

Experiment [3] has as its system Mus musculus. Kind of experiment: Antidiabetic activity in STZ/diet-induced obese C57BL/6 mouse assessed as reduction in cumulative food intake at 25 nmol/kg, ip administered daily for 4 weeks measured daily during compound dosing relative to control. The experiment is classed as functional. Also noted: scale not given: the % may be the effect or the level left. A digest of the protocol: as §1

Experiment [4] has as its system Mus musculus. In words: Antidiabetic activity in STZ/diet-induced obese C57BL/6 mouse assessed as reduction in ratio of LDL to HDL level at 25 nmol/kg, ip administered daily for 4 weeks measured post last dose. The experiment is classed as functional, organism-based. In outline: as §1
The test system of experiment [5] is INS1. Kind of experiment: Cytoprotective activity against STZ-induced oxidative stress in rat INS-1 cells assessed as cell death at 10 to 100 nM after 24 hrs by MTT assay (reference value: 45%). The class given is functional.
The test system of experiment [6] is Mus musculus. In words: Hypoglycemic activity in STZ-induced diabetic Kunming mouse model assessed as reduction in glucose AUC (0 to 36 hrs) at 150 nmol/kg, ip administered as single dose. The class given is functional, organism-based. A digest of the protocol:
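Non-fasted STZ-diabetic Kunming mice with free access to food and water received a single i.p. injection (25 or 150 nmol/kg) or saline; n = 6/group. Blood glucose was followed over time. Euglycemic duration was defined as time below 8.35 mmol/L, and glucose AUC0–36h was calculated.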

In experiment [7] the test system is Mus musculus. In words: Antidiabetic activity in STZ-induced diabetic Kunming mouse model assessed as reduction in HbA1c level at 25 nmol/kg, ip administered once daily for 3 weeks measured at post last dose by Beckman coulter based method. The class given is functional, organism-based. In outline:
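STZ diabetes induced with 40 mg/kg/day i.p. for 5 consecutive days after overnight fasting. Mice with fasting glucose ≥11.1 mM were grouped by matched body weight and dosed 25 nmol/kg i.p. once daily for 3 weeks; saline served as control. Fasting plasma glucose was measured every five days, and HbA1c at day 24; n = 6/group.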

Experiment [8] concerns Mus musculus. In words: Antidiabetic activity in STZ/diet-induced obese C57BL/6 mouse assessed as reduction in serum leptin level at 25 nmol/kg, ip administered daily for 4 weeks measured post last dose. The experiment is classed as functional. In outline:
as §1

The subject of experiment [9] is Mus musculus. Kind of experiment: Antidiabetic activity in STZ/diet-induced obese C57BL/6 mouse assessed as reduction in cumulative water intake at 25 nmol/kg, ip administered daily for 4 weeks measured daily during compound dosing relative to control. Further details: scale not given: the % may be the effect or the level left. The experiment is classed as functional. In outline: as §1

For experiment [10], the system named is Rattus norvegicus. In words: Antidiabetic activity in Sprague-Dawley rat assessed as reduction in blood glucose AUC at 25 nmol/kg, ip treated 30 mins prior to glucose challenge measured at 15 mins interval for 180 mins by OGTT. The class given is functional, organism-based.
In experiment [11] the test system is INS1. Kind of experiment: Cytoprotective activity against STZ-induced oxidative stress in rat INS-1 cells assessed as cell death at 1 nM after 24 hrs by MTT assay (reference value: 45%). The experiment is classed as functional. Background: Tetrazolium assays rely on reduction of a dye to a coloured formazan, in cell work by metabolically active cells.
In experiment [12] the test system is Mus musculus. Kind of experiment: Antidiabetic activity in STZ/diet-induced obese C57BL/6 mouse assessed as increase in serum adiponectin level at 25 nmol/kg, ip administered daily for 4 weeks measured post last dose. The class given is functional, organism-based. In outline:
as §1

For experiment [13], the system named is Mus musculus. Kind of experiment: Antidiabetic activity in C57BL/6 mouse assessed as reduction in blood glucose AUC (0 to 120 mins) at 25 nmol/kg, ip treated 30 mins prior to glucose challenge by IPGTT. The class given is functional, organism-based. In outline: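 Male C57BL/6 mice, 6 weeks old, fasted overnight (12 h), n = 6/group; given 25 nmol/kg or saline i.p., then i.p. glucose challenge (2.0 g/kg) 30 min later, set as 0 h. Glucose challenges were repeated at 6 h intervals to mimic three meals a day. Blood glucose was followed and AUC calculated.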

Active and inactive are the calls of the source.

Glucagon-like peptide 1 receptor, sequence (P43220 whole entry): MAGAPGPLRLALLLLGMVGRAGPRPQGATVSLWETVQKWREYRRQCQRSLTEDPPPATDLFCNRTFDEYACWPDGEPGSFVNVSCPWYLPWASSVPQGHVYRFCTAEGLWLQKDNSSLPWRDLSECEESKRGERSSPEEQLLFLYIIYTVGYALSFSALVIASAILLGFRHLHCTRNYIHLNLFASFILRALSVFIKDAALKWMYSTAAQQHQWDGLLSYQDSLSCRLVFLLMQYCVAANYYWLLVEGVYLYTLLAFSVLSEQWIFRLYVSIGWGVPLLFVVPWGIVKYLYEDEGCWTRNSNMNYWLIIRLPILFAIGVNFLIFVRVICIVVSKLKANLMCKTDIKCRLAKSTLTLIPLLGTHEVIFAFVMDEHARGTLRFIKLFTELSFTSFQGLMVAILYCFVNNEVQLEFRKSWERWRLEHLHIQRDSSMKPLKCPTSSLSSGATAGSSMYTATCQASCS

By EC50 is commonly meant the midpoint of the concentration-response curve. In the case of `CC[C@H](C)[C@H](NC(=O)[C@H](Cc1ccccc1)NC(=O)[C@H](CCC(=O)O)NC(=O)[C@H](CCCCN)NC(=O)[C@H](C)NC(=O)[C@H](C)NC(=O)[C@H](CCC(N)=O)NC(=O)CNC(=O)[C@H](CCC(=O)O)NC(=O)[C@H](CC(C)C)NC(=O)[C@H](Cc1ccc(O)cc1)NC(=O)[C@H](CO)NC(=O)[C@H](CO)NC(=O)[C@@H](NC(=O)[C@H](CC(=O)O)NC(=O)[C@H](CO)NC(=O)[C@@H](NC(=O)[C@H](Cc1ccccc1)NC(=O)[C@@H](NC(=O)CNC(=O)[C@H](CCC(=O)O)NC(=O)CNC(=O)[C@@H](N)Cc1cnc[nH]1)[C@@H](C)O)[C@@H](C)O)C(C)C)C(=O)N[C@@H](C)C(=O)N[C@@H](Cc1c[nH]c2ccccc12)C(=O)N[C@@H](CC(C)C)C(=O)N[C@H](C(=O)N[C@@H](CCCCN)C(=O)NCC(=O)N[C@@H](CCCNC(=N)N)C(=O)N[C@@H](CSC1CC(=O)N(CCCCCCCCCCCC(=O)O)C1=O)C(N)=O)C(C)C` (stereo partly drawn), in [1], the EC50 amounted to 0.0198 nM. Also, the outcome in [2], in experiment [6], in experiment [7], in experiment [10], in [12] and in experiment [13] was Active. Further, the Activity is 24.9% in experiment [3]; 21.9% in experiment [5]; 2.5 ng/mL in experiment [8]; “<=33.5%” in [9]; 28.8% in [11]. Moreover, the outcome in experiment [4] was inactive.

The values are drawn from ChEMBL document CHEMBL4219235, “Novel fatty acid chain modified GLP-1 derivatives with prolonged in vivo glucose-lowering ability and balanced glucoregulatory activity” (Bioorg Med Chem, 2018).
